S1P1 ag-PAM – S1P1 agonists and agonism potentiators, primary screen, cell-based, primary and confirmation screens, CRE-bla reporter; S1P1 CRE-bla cells, forskolin, beta-lactamase FRET, potentiator mode; S1P1 agonist co-added at EC20, 2 nM; 100% = saturating reference agonist, 0% = basal; actives 0.57% (n = 56,000); Sphingosine 1-phosphate receptor 1 (Homo sapiens), P21453; activation, % at 9.5 µM;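 active = activation above a cutoff set at the mean activation of all tested compounds plus 3 SD, cut at about 54% in these data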;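 also: forskolin at 4 µM as EC80 and the EC20 agonist is SEW2871; 100% = SEW2871 at its EC100 plus forskolin at EC80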
Target sequence (P21453 whole entry, looked up): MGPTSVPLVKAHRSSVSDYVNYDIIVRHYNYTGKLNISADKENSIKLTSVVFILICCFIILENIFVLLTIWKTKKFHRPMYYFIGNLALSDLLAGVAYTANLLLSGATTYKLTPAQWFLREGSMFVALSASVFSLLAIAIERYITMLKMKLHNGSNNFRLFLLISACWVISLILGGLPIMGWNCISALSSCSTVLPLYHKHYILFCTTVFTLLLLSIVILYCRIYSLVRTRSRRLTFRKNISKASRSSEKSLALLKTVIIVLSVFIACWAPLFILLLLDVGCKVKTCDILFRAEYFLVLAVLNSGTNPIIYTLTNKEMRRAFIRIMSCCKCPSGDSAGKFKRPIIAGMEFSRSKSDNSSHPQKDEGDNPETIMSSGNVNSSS
M1 agonist – M1 muscarinic receptor agonists, primary screen, CHO-M1 cells, Fluo-4 calcium, agonist mode | Muscarinic acetylcholine receptor M1 | Fluo-4 calcium fluorescence; active compounds read high | B-score at 10 µM | actives 3% (n = 64,000) | AID 626, 2007;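 active = fluorescence rise, raw or as B-score row- and column-corrected plate score, outside the 99.7% band of its plate's samples, either direction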
S1P3 ag – human S1P3 receptor agonists, primary screen, cell-based, primary and confirmation, NFAT-BLA reporter; S1P3 NFAT-BLA reporter cells, agonism, FRET ratio; relative to 1 µM S1P, basal subtracted; activation, % at 4.5 µM; actives 0.1% (n = 60,000);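 active = activation above the screen-wide mean plus 3 SD, cut at about 4.5% in these data, passing the limit was not always enough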
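Material: Human S1P3 NFAT-BLA reporter CHO cells | Incubation: Overnight plating, 4 h compound 37 °C, 2 h substrate RT | Signal: FRET β-lactamase substrate fluorescence, excitation 405 nm, 460/535 nm emission ratio, background-subtracted | Compound: 4.5 µM final, single dose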
M1 antag – antagonists of rat M1 muscarinic receptor; Muscarinic acetylcholine receptor M1 (Rattus norvegicus), P08482; CHO-M1 cells, Fluo-4 calcium, ACh EC80 antagonist mode; active compounds read low; B-score at 10 µM; actives 3.4% (n = 64,000);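 active = calcium fluorescence response, raw or row-and-column corrected B-score, differing from the plate sample mean either way at a set confidence level, mostly lower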
D1 mod – D1 CRE-luciferase signal change, two-sided – cell-based, HEK293 D1, dopamine EC30, D1 allosteric modulator project, primary screen. dopamine EC30 potentiation; actives deviate in either direction. actives 5.9% (n = 58,000). D(1A) dopamine receptor (Homo sapiens), P21728. B-score at 10 µM;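 active = luminescence count or its row- and column-corrected plate score outside the 99.7% band of the plate's sample wells, on either side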
The depositor's hits bear a star; nt = no result shown. The list is not random: actives were taken first. Their share in the collection is about 11%.

SMILES	S1P1 ag-PAM	M1 agonist	S1P3 ag	M1 antag	D1 mod
Cc1nnc2c(-c3ccccc3)nc3ccccc3n12	-53	-0.12	1	-0.06	2.6
CCOC(=O)C1CCN(Cc2ccc(O)c(OC)c2)CC1	-20	0.012	-1	-0.63	-0.45
COC(=O)c1cc(CSc2nc3ccc(C)cc3[nH]2)oc1C	nt	-1.1	nt	-0.36	nt
CCCCCNc1c(C(=O)OCC)c(=O)[nH]c2ccccc12	-16	1.6	-1	-0.39	0.57
CCOC(=O)N1CCN(c2c(NCC3CCN(Cc4cccc(C)c4)CC3)c(=O)c2=O)CC1	-22	0.12	-1	-0.34	-0.18
Cc1[nH]c2ccc(C(=O)OCCN(C)C)cc2c1C	2	-0.63	0	-0.35	-4*
O=C(NC(C(=O)c1ccccc1)N1CCCCC1)c1ccccc1 (centres undefined)	-9	0.55	-1	0.37	0.89
CCC(=O)N1CCN(c2ccc(NC(=O)c3ccc4c(c3)OCO4)cc2)CC1	14	0.19	0	-1	-0.34
Cc1ccc(C(=O)/C=C/Nc2ccccc2C(N)=O)o1	-4	0.81	-1	-0.43	-4.1*
CCN(Cc1ccccc1)C(c1ccncc1)c1nnnn1C(C)(C)C (centres undefined)	0	0.79	-2	0.99	0.013
CC(=O)c1ccc(N2CCN(c3ccc(C(F)(F)F)cn3)CC2)cc1	88*	0.47	-2	-0.39	-0.12
Nc1ccc(-c2nc3ccccc3[nH]2)cc1	-18	0.5	0	0.34	-3.5*
CCOC(=O)Cc1csc(NS(=O)(=O)Cc2ccccc2)n1	-4	-0.25	-1	2.6*	-0.0044
CN(Cc1ccccc1)Cc1c[nH]c2ccccc12	5	-0.00087	-4	-0.13	-4.5*
Cc1ccnc(N2CCN(c3cc(C)c(C#N)c4nc5ccccc5n34)CC2)c1	-1	4.3	-2	-2.5*	-0.068
Cc1nn2cc(-c3ccccc3)nc2s1	nt	1.4	nt	1.2	-3.9*
CCOC(=O)C1=C(C)NC(=O)NC1c1cccnc1 (centres undefined)	-6	-0.6	-2	0.45	-7.8*
NS(=O)(=O)c1ccc(CCNC2CC(=O)N(Cc3ccccc3)C2=O)cc1 (centres undefined)	-8	0.026	-1	0.054	-0.026
O=c1oc2c3c4c(cc2cc1-c1nc2ccccc2[nH]1)CCCN4CCC3	3	338*	-1	-15*	-2.7*
CCCc1ccc(OCc2nc(-c3ccc(NC(=O)c4ccco4)cc3)no2)cc1	94*	-0.75	-2	0.031	-2.5
CCC1CCCCN1C(=O)N[C@@H](Cc1ccccc1)C(=O)O (some centres undefined)	3	0.14	-1	0.39	0.39
S=C(c1ccc2c(c1)OCO2)N1CCCC1	3	-0.16	-1	-0.071	0.28
N#CC1=C(N)C(C#N)(C#N)C2(C(=O)Nc3ccccc32)C2CCCC=C12 (centres undefined)	1	nt	-1	nt	-6.2*
O=C(Nc1ccc(-c2noc(CCc3ccccc3)n2)cc1)c1cccnc1	94*	4.2	0	-1	-1.3
COc1ccccc1-c1cc(C(=O)Nc2ccccc2SC)no1	94*	1.7	0	-0.046	-0.17
SMILES	S1P1 ag-PAM	M1 agonist	S1P3 ag	M1 antag	D1 mod
CCc1cc(C(=O)COc2ccccc2F)c(O)cc1O	35	0.0017	-1	-1.1	0.005
COc1cc2[nH]c(=S)n(NC(=O)CC(C)C)c(=O)c2cc1OC	nt	1.8	1	-0.032	0.92
COc1ccc(C(=O)Nn2c(SCC(=O)NCc3ccco3)nc3ccccc3c2=O)cc1	28	-1.1	-1	-0.45	-9.3*
OC1(c2ccc(F)cc2)CCN(Cc2nnnn2Cc2cccs2)CC1	5	-0.25	0	-1.2	0.17
CN1C(=O)CC(C(=O)O)SC1=Nc1cccc(C(F)(F)F)c1 (centres undefined)	-13	0.18	0	0.52	0.15
CCOc1cc(S(=O)(=O)N2CCCCC2)ccc1Cl	24	nt	-1	nt	-4*
CC(C)Cn1c(N)c(C(=O)CSc2ccc3c(c2)OCCO3)c(=O)n(C)c1=O	104*	3.9	-2	-0.035	-0.049

Screening results (PubChem BioAssay)
